Measurements from article PMC3107129 (Nature chemical biology, 2010).
Blank lines part the entries; values can stand above or below the compound they belong to.

How the values were obtained:
[1] = target: TTR in human blood plasma (Homo sapiens, UniProt P02766); assay: covalent modification of TTR in human blood plasma ex vivo; assay type: binding; details: compound 10.8 μM, 37 °C, maximum 50% (2/4 subunits)
Summary of the method: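 Test compound at 10.8 μM final, from DMSO stock, incubated with human plasma (TTR 3.6–5.4 μM) for 24 h at 37 °C with rocking. Plasma pre-cleared on plain sepharose for 1 h at 4 °C. TTR immunocaptured on anti-TTR sepharose for 20 min at 4 °C, then washed with Tris-saline ± 0.05% saponin. Eluted with 100 mM triethylamine, pH 11.5. C18 RP-HPLC, 45-min 0.1% TFA water→acetonitrile gradient; at most 2/4 subunits modifiable.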

recombinant WT-TTR = recombinant WT-TTR (Homo sapiens, UniProt P02766); assay: conjugation of recombinant WT-TTR by RP-HPLC; assay type: binding; details: for conjugation half-life (t50) with WT-TTR: recombinant WT-TTR, C18-RP-HPLC
K15A-TTR [2] = target: T1, K15A-TTR (Homo sapiens, UniProt P02766, K35A); assay: non-covalent binding to K15A-TTR; details: out of a maximum of 2 eq.; immunocapture, high-pH dissociation, HPLC
K15A-TTR [3] = target: T1, K15A-TTR; assay: reaction with K15A-TTR homotetramer by RP-HPLC; assay type: binding; details: compound 7.2 μM, 18 h, 25 °C
K15A-TTR [4] = target: T1, K15A-TTR; assay: K15A-TTR fibril formation at pH 4.4 with non-covalent stabilizers; assay type: biochemical; details: compound 7.2 μM, 72 h
[5] = system: IMR-32 human neuroblastoma cells; details: cited from earlier work

Structure (SMILES): O=C(Sc1ccccc1)c1cccc(/C=C/c2cc(Br)c(O)c(Br)c2)c1 [Compound 1]
- % Modification of TTR subunits in Human Blood Plasma [1]: 36% (±0.4%)
- conjugation half-life (t50) with WT-TTR (recombinant WT-TTR): 143 min

Structure (SMILES): Cc1cc(/C=C/c2cccc(C(=O)Sc3ccccc3)c2)cc(C)c1O [Compound 2]
- % Modification of TTR subunits in Human Blood Plasma [1]: 48% (±1.3%)
- conjugation half-life (t50) with WT-TTR (recombinant WT-TTR): 5 to 15 min

Structure (SMILES): Cc1cc(/C=C/c2cccc(C(=O)O)c2)cc(C)c1O [Compound 8]
- stabilization of K15A-TTR against fibril formation (K15A-TTR [4]): additional stabilization of K15A-TTR was observed

Structure (SMILES): Cc1cc(/C=C/c2ccccc2)cc(C)c1O [Compound 9]
- stabilization of K15A-TTR against fibril formation (K15A-TTR [4]): additional stabilization of K15A-TTR was observed

Structure (SMILES): Oc1ccc(/C=C/c2cc(O)cc(O)c2)cc1 [resveratrol]
- prevention of amyloid-formation-associated cytotoxicity [5]: known to prevent amyloid-formation-associated cytotoxicity

Results, then the compound that gave them:

- % Modification of TTR subunits in Human Blood Plasma [1]: 49% (±0.7%)
- conjugation half-life (t50) with WT-TTR (recombinant WT-TTR): 5 to 15 min
Structure (SMILES): Cc1cc(/C=C/c2cccc(C(=O)Oc3ccccc3[N+](=O)[O-])c2)cc(C)c1O [Compound 3]

- equivalents non-covalently bound to K15A-TTR homotetramer (K15A-TTR [2]): 1.4 eq.
- reaction with K15A-TTR (K15A-TTR [3]): no reaction could be detected
Structure (SMILES): Cc1cc(/C=C/c2cccc(C(=O)Oc3ccc(F)cc3)c2)cc(C)c1O [Compound 4]

- reaction with K15A-TTR (K15A-TTR [3]): more non-chemoselective conjugation
Structure (SMILES): Cc1cc(/C=C/c2ccc(C(=O)Oc3ccccc3[N+](=O)[O-])cc2)cc(C)c1O [Compound 6]

- conjugation yield with WT-TTR (recombinant WT-TTR; WT-TTR […], compound 7.2 μM, 18 h, 25 °C): lower modification yield
Structure (SMILES): Cc1cc(/C=C/c2ccc(C(=O)Oc3ccc(F)cc3)cc2)cc(C)c1O [Compound 7]
